In general, pIC50 refers to the negative decadic logarithm of the IC50, by convention in mol/L. As usually defined, the IC50 is the midpoint of a concentration-inhibition curve. A lower IC50 goes with greater potency.

pIC50: −log10 of the molar value. Bounds are passed on as bounds.

16 compounds from ChEMBL document CHEMBL1126550, “Nanomolar-affinity, non-peptide oxytocin receptor antagonists” (J Med Chem, 1993) can be followed below.

In one experiment the target is T1, Oxytocin receptor (Rattus norvegicus, UniProt P70536).
T1 sequence (P70536 whole entry): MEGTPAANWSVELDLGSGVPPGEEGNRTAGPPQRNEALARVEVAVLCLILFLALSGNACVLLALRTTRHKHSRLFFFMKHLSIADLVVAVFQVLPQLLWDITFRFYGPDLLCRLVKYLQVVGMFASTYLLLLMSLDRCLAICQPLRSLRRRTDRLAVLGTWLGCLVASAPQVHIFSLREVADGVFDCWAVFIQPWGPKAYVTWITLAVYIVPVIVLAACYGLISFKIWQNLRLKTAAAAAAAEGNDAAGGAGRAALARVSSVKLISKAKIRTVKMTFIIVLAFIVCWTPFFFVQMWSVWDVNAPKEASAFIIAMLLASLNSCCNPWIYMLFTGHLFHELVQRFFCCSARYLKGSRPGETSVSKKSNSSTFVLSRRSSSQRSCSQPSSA
The experiment is described as follows: Inhibition of radioligand [3H]oxytocin binding at the oxytocin (OT) receptor in rat uterine tissue. An outline of the steps: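 Uteri taken from rats given diethylstilbestrol dipropionate (0.3 mg/kg ip, 18–24 h before), crude membranes. 1 nM [3H]OT (30–60 Ci/mmol), equilibrium 60 min at 22 °C in 50 mM Tris-HCl, 5 mM MgCl2, 0.1% BSA, pH 7.4. Nonspecific binding with 1 mM unlabeled OT. Filtered on glass fiber. Initial single-concentration screen, then IC50 from seven concentrations by linear regression.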

The next experiment addresses Vasopressin V1 receptor (Rattus norvegicus, UniProt P48974+P30560). The experiment is described as follows: Inhibition of radioligand [3H]AVP binding to the vasopressin V1 receptor in rat liver tissue. Put shortly:
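Crude membranes from male rat liver (V1 sites) competed with 1 nM [3H]AVP (80–90 Ci/mmol). Equilibrium 30 min, 30 °C, buffer 100 mM Tris-HCl, 5 mM MgCl2, 0.1% BSA, 50 μM PMSF, 50 μg/mL bacitracin, pH 8.0. 10 μM unlabeled AVP for nonspecific binding. Filtration through glass-fiber filters. IC50 from linear regression over seven concentrations.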

A further experiment addresses Vasopressin V2 receptor (Rattus norvegicus, UniProt Q00788). Briefly: Inhibition of radioligand [3H]-AVP binding to the vasopressin V2 receptor in rat kidney tissue. An outline of the steps:
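[3H]AVP (80–90 Ci/mmol) at 2 nM competed on crude membranes from male rat kidney medulla (V2 sites). Equilibrium 30 min at 30 °C in 100 mM Tris-HCl, 5 mM MgCl2, 0.1% BSA, 50 μM PMSF, 50 μg/mL bacitracin, pH 8.0. Nonspecific binding with 10 μM unlabeled AVP. Glass-fiber filtration. IC50 by linear regression of % inhibition vs log concentration, seven concentrations.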

Sequence of Vasopressin V2 receptor (Q00788 whole entry): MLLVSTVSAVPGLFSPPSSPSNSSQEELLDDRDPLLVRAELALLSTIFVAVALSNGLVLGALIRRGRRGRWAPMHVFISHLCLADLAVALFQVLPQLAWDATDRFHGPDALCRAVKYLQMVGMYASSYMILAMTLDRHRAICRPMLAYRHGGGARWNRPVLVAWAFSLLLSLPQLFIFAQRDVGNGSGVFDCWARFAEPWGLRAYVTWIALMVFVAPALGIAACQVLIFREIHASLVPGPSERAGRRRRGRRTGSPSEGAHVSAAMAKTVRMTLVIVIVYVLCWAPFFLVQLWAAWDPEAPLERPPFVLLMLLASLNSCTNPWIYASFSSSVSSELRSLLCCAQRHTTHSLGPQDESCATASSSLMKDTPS

Turning to `CC1(C)[C@@H]2CC[C@@]1(CS(=O)(=O)N1CCC3(CCc4ccccc43)CC1)[C@@H](NC(=O)CC(CC(N)=O)NC(=O)Cc1c[nH]cn1)C2` (stereo partly drawn), the pIC50 at Oxytocin receptor was 7.30; on Vasopressin V2 receptor it was 5.27. This compound also yielded an IC50 at Vasopressin V1 receptor of 1300 nM.

Turning to `CC1(C)[C@@H]2CC[C@@]1(CS(=O)(=O)N1CCC3(CCc4ccccc43)CC1)[C@@H](NC(=O)c1ccncc1)C2`, the pIC50 is 6.72 on Oxytocin receptor and less than 5.00 at Vasopressin V2 receptor. At Vasopressin V1 receptor, this compound yielded an IC50 of more than 1000 nM.

For the compound `CC1(C)[C@@H]2CC[C@@]1(CS(=O)(=O)N1CCC3(C=Cc4ccccc43)CC1)[C@@](O)(CCNC(=O)Cc1c[nH]cn1)C2`, the pIC50 on Oxytocin receptor is 7.05; on Vasopressin V2 receptor, less than 5.52. On Vasopressin V1 receptor, this compound had an IC50 of more than 300 nM.

Regarding `CC1(C)[C@@H]2CC[C@@]1(CS(=O)(=O)N1CCC3(CCc4ccccc43)CC1)[C@@H](NC(=O)C1CN3CCC1CC3)C2` (stereo partly drawn), the values for the pIC50 at Oxytocin receptor and on Vasopressin V2 receptor were 7.54 and 5.26, respectively. At Vasopressin V1 receptor, the IC50 was 530 nM.

Turning to `CC1(C)[C@@H]2CC[C@@]1(CS(=O)(=O)N1CCC3(CCc4ccccc43)CC1)[C@@H](NC(=O)[C@H](N)CCC(N)=O)C2`, the pIC50 is 7.92 on Oxytocin receptor and 5.29 at Vasopressin V2 receptor. The compound further registered an IC50 on Vasopressin V1 receptor of 2300 nM.

Turning to `CC1(C)[C@@H]2CC[C@@]1(CS(=O)(=O)N1CCC3(C=Cc4ccccc43)CC1)[C@@](O)(CNC(=O)Cc1ccccn1)C2`, the negative logarithm of the IC50 (pIC50) at Oxytocin receptor is 7.09; at Vasopressin V2 receptor, 5.33. Besides, the IC50 on Vasopressin V1 receptor is given as 830 nM.

For the compound `Cn1cnc(CC(=O)N(CCS(C)(=O)=O)[C@H]2C[C@H]3CC[C@]2(CS(=O)(=O)N2CCC4(CCc5ccccc54)CC2)C3(C)C)c1`, the pIC50 at Oxytocin receptor is 8.22; at Vasopressin V2 receptor, 6.19. For the same compound, the IC50 at Vasopressin V1 receptor is on record as 320 nM.

In the case of `CC1(C)[C@@H]2CC[C@@]1(CS(=O)(=O)N1CCC3(CCc4ccccc43)CC1)[C@@H](NC(=O)CCN)C2`, the pIC50 at Oxytocin receptor is 6.85; on Vasopressin V2 receptor, 5.02. The IC50 on Vasopressin V1 receptor was 1000 nM.

Consider `CC1(C)[C@@H]2CC[C@@]1(CS(=O)(=O)N1CCC3(CCc4ccccc43)CC1)[C@@H](N1C(=O)NC(=O)C1=O)C2`, for which the pIC50 on Oxytocin receptor was 6.74; on Vasopressin V2 receptor, 4.80. The compound also yielded an IC50 on Vasopressin V1 receptor of 9200 nM.

As to `CC1(C)[C@@H]2CC[C@@]1(CS(=O)(=O)N1CCC3(CCc4ccccc43)CC1)[C@@H](N1C(=O)CN(CC(=O)Nc3ncc[nH]3)C1=O)C2`, the figures for the pIC50 at Oxytocin receptor and at Vasopressin V2 receptor were 8.23 and 6.13, respectively. For the same compound, the IC50 on Vasopressin V1 receptor worked out at 500 nM.

For `CC1(C)[C@@H]2CC[C@@]1(CS(=O)(=O)N1CCC3(C=Cc4ccccc43)CC1)[C@@](O)(CC(=O)O)C2`, the pIC50 at Oxytocin receptor was 6.10; on Vasopressin V2 receptor, 4.15. Moreover, at Vasopressin V1 receptor, the IC50 turned out to be 78000 nM.

On to `CC1(C)[C@@H]2CC[C@@]1(CS(=O)(=O)N1CCC3(CCc4ccccc43)CC1)[C@@H](NC(=O)Cc1ccccn1)C2`, for which the results for the pIC50 on Oxytocin receptor and at Vasopressin V2 receptor were 7.02 and 5.19, respectively. At Vasopressin V1 receptor, this compound returned a concentration for half-maximal inhibition (IC50) of 3900 nM.

With `CC1(C)[C@@H]2CC[C@@]1(CS(=O)(=O)N1CCC3(CCc4ccccc43)CC1)[C@@H](NC(=O)NC1CN3CCC1CC3)C2` (single isomer, unassigned; isomer B), the values for the pIC50 at Oxytocin receptor and at Vasopressin V2 receptor were 7.43 and 4.96, respectively. The IC50 at Vasopressin V1 receptor amounted to 2100 nM.

For the compound `CC1(C)[C@@H]2CC[C@@]1(CS(=O)(=O)N1CCC3(CCc4ccccc43)CC1)[C@@H](N1C(=O)CN(CC#N)C1=O)C2`, the pIC50 at Oxytocin receptor is 8.38; on Vasopressin V2 receptor it was 5.77. At Vasopressin V1 receptor, the IC50 amounted to 530 nM.

As for `CC1(C)[C@@H]2CC[C@@]1(CS(=O)(=O)N1CCC3(C=Cc4ccccc43)CC1)[C@@](O)(CNC(=O)c1ccccn1)C2`, the pIC50 was 6.74 on Oxytocin receptor and 5.44 at Vasopressin V2 receptor. Also, the 50% inhibitory concentration (IC50) at Vasopressin V1 receptor is on record as 1100 nM.

For the compound `CC(=O)N[C@H]1C[C@H]2CC[C@]1(CS(=O)(=O)N1CCC3(CCc4ccccc43)CC1)C2(C)C`, the pIC50 on Oxytocin receptor was 6.41; on Vasopressin V2 receptor, 4.59. The compound also showed a half-inhibitory concentration (IC50) at Vasopressin V1 receptor of 7600 nM.
